Data as given in ChEMBL document CHEMBL1132433, “6-Substituted 2-oxo-2H-1-benzopyran-3-carboxylic acid as a core structure for specific inhibitors of human leukocyte elastase” (J Med Chem, 1999).

Key:
[1] = biological target: T1, Neutrophil elastase (Homo sapiens) (UniProt P08246); experiment: Evaluation of kinetic parameter Ki/KI(1/M.1/S) by its ability to inhibit the HLE(Human Leukocyte Elastase) enzyme.
T1 sequence (whole entry): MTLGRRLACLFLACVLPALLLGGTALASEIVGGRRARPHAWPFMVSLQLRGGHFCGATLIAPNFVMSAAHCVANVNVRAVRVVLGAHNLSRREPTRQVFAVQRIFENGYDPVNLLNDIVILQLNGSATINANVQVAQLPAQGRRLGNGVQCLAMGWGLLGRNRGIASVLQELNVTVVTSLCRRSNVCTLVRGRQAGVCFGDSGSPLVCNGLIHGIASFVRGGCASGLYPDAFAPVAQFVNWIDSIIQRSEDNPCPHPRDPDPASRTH
Procedure, shortened: (§1)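 HLE, active-site titrated, assayed with MeO-Suc-AAPV-p-NA in 0.1 M Hepes, 0.5 M NaCl, 0.1% Tween 80, pH 8.0, 10% DMSO, 25 °C. Preincubation method ([HLE]0 20 nM, [I]0 1-10 µM) or progress curves (30 nM enzyme, [S]0 100 µM, [I]0 0.05-70 µM), 405 nm. Constants reflect the initial inactivation step. ki, KI fitted.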

[2] = biological target: Prothrombin (Homo sapiens) (UniProt P00734); experiment: Evaluation of kinetic parameter Ki/KI(1/M.1/S) by its ability to inhibit human thrombin.
Procedure, shortened: (§2)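 Human thrombin, active-site titrated, with chromogenic substrate S-2238 in 0.01 M Hepes, 0.01 M Tris, 0.1 M NaCl, 0.1% PEG6000, pH 7.5, 10% DMSO, 25 °C. Preincubation method ([THR]0 1.45 nM, [I]0 1-10 µM) or progress curves ([THR]0 0.58 nM, [S]0 10 µM, [I]0 1-14 µM), absorbance at 405 nm. ki and KI fitted; ki/KI = kobs/[I] at low inhibitor.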

[3] = biological target: Chymotrypsinogen A (Bos taurus) (UniProt P00766); experiment: Evaluation of kinetic parameter Ki/KI(1/M.1/S) by its ability to inhibit the Alpha-CT (Bovine alpha-chymotrypsin) enzyme
[4] = biological target: T1, Neutrophil elastase (Homo sapiens); experiment: Evaluated for the kinetic parameter Ki/KI(1/M.1/S) by its ability to inhibit the HLE(Human Leukocyte Elastase) enzyme [ki(se-1) andKi(uM)]; procedure, shortened: as §1
[5] = biological target: Chymotrypsinogen A (Bos taurus) (UniProt P00766); experiment: Compound was evaluated for the kinetic parameter Ki/KI(1/M.1/S) by its ability to inhibit the Alpha-CT (Bovine alpha-chymotrypsin) enzyme [ki(se-1) andKi(uM)]
[6] = biological target: Prothrombin (Homo sapiens) (UniProt P00734); experiment: Compound was evaluated for the kinetic parameter Ki/KI(1/M.1/S) by its ability to inhibit human thrombin; procedure, shortened: as §2
[7] = biological target: Chymotrypsinogen A (Bos taurus) (UniProt P00766); experiment: Evaluation of kinetic parameter Ki/KI(1/M.1/S) by its ability to inhibit the Alpha-CT (Bovine alpha-chymotrypsin) enzyme; No inactivation at 10 uM
[8] = biological target: T1, Neutrophil elastase (Homo sapiens); experiment: Compound was evaluated for the kinetic parameter Ki/KI(1/M.1/S) by its ability to inhibit the HLE(Human Leukocyte Elastase) enzyme; No inactivation at 10 uM; procedure, shortened: as §1
[9] = biological target: Chymotrypsinogen A (Bos taurus) (UniProt P00766); experiment: Compound was evaluated for the kinetic parameter Ki/KI(1/M.1/S) by its ability to inhibit the Alpha-CT (Bovine alpha-chymotrypsin) enzyme[ki(se-1) andKi(uM)]
[10] = biological target: Chymotrypsinogen A (Bos taurus) (UniProt P00766); experiment: Compound was evaluated for the kinetic parameter Ki/KI(1/M.1/S) by its ability to inhibit the Alpha-CT (Bovine alpha-chymotrypsin) enzyme.

Ki/KI [1] [M⁻¹ s⁻¹] | Ki/KI [2] | Ki/KI [3] [M⁻¹ s⁻¹] | Ki/KI [7] | Compound | further results
9100 | No inactivation | – | No inactivation | NCc1ccc2oc(=O)c(C(=O)Oc3cncc(Cl)c3)cc2c1 | –
45000 | No inactivation | – | No inactivation | CC(C)C(=O)OCc1ccc2oc(=O)c(C(=O)Oc3cncc(Cl)c3)cc2c1 | –
62000 | No inactivation | – | No inactivation | CCC(=O)OCc1ccc2oc(=O)c(C(=O)Oc3cncc(Cl)c3)cc2c1 | –
107000 | No inactivation | – | No inactivation | CC(=O)OCc1ccc2oc(=O)c(C(=O)Oc3cncc(Cl)c3)cc2c1 | –
58000 | – | – | No inactivation | O=C(Oc1cncc(Cl)c1)c1cc2cc(Br)ccc2oc1=O | –
95500 | No inactivation | – | No inactivation | CC(C)(C)C(=O)OCc1ccc2oc(=O)c(C(=O)Oc3cncc(Cl)c3)cc2c1 | –
1000 | No inactivation | 2500 | – | Cc1cncc(OC(=O)c2cc3cc(CCl)ccc3oc2=O)c1 | –
72700 | No inactivation | – | No inactivation | CCCC(=O)OCc1ccc2oc(=O)c(C(=O)Oc3cncc(Cl)c3)cc2c1 | –
32500 | No inactivation | – | No inactivation | Cc1ccc2oc(=O)c(C(=O)Oc3cncc(Cl)c3)cc2c1 | –

Continued, compound first:

Compound | Ki/KI [1] [M⁻¹ s⁻¹] | Ki/KI [2] | Ki/KI [3] [M⁻¹ s⁻¹] | Ki/KI [7] | further results
O=C(Oc1ccc(Cl)cn1)c1cc2cc(CCl)ccc2oc1=O | 110 | No inactivation | 2500 | – | –
O=C(Oc1cncc(Cl)c1)c1cc2cc(CCl)ccc2oc1=O | – | – | – | – | Ki/KI [4]: 64600 M⁻¹ s⁻¹; Ki/KI [5]: 31000 M⁻¹ s⁻¹; Ki/KI [6]: 200 M⁻¹ s⁻¹
COc1ccc(NC(=O)c2cc3cc(CCl)ccc3oc2=O)cn1 | – | – | – | No inactivation | Ki/KI [8]: No inactivation
O=C(Nc1cccnc1)c1cc2cc(CCl)ccc2oc1=O | – | – | – | – | Ki/KI [8]: No inactivation
Cc1ccc(OC(=O)c2cc3cc(CCl)ccc3oc2=O)c([N+](=O)[O-])n1 | – | – | 1500 | – | Ki/KI [8]: No inactivation
O=C(Nc1cccnc1Cl)c1cc2cc(CCl)ccc2oc1=O | – | – | – | No inactivation | Ki/KI [8]: No inactivation
Cc1ccnc(OC(=O)c2cc3cc(CCl)ccc3oc2=O)c1 | 300 | – | 5950 | – | Ki/KI [6]: 3900 M⁻¹ s⁻¹
O=C(Oc1cccnc1[N+](=O)[O-])c1cc2cc(CCl)ccc2oc1=O | 4000 | – | 4500 | – | –
Cc1cccc(OC(=O)c2cc3cc(CCl)ccc3oc2=O)n1 | 200 | No inactivation | 3300 | – | –
O=C(Oc1cncc(Cl)c1)c1cc2ccccc2oc1=O | 32800 | No inactivation | – | No inactivation | –
O=C(Oc1cccc(Cl)n1)c1cc2cc(CCl)ccc2oc1=O | 26000 | – | 107000 | – | Ki/KI [6]: 7200 M⁻¹ s⁻¹
Cc1ccc(OC(=O)c2cc3cc(CCl)ccc3oc2=O)cn1 | – | No inactivation | 1000 | – | Ki/KI [8]: No inactivation
O=C(Oc1cccnc1Cl)c1cc2cc(CCl)ccc2oc1=O | 3310 | – | 4300 | – | –
O=C(Oc1cccnc1Br)c1cc2cc(CCl)ccc2oc1=O | – | – | – | – | Ki/KI [4]: 3000 M⁻¹ s⁻¹; Ki/KI [9]: 2700 M⁻¹ s⁻¹
O=C(Oc1ccccn1)c1cc2cc(CCl)ccc2oc1=O | 420 | – | 1670 | – | Ki/KI [6]: 240 M⁻¹ s⁻¹
O=C(Oc1cccnc1)c1cc2cc(CCl)ccc2oc1=O | – | No inactivation | – | – | Ki/KI [4]: 770 M⁻¹ s⁻¹; Ki/KI [5]: 14800 M⁻¹ s⁻¹
O=C(Oc1ccccc1)c1cc2cc(CCl)ccc2oc1=O | 23 | – | – | – | Ki/KI [10]: 100000 M⁻¹ s⁻¹; Ki/KI [6]: 200 M⁻¹ s⁻¹
